This is an account of results in ChEMBL document CHEMBL1649090, “Discovery of (7R)-14-cyclohexyl-7-{[2-(dimethylamino)ethyl](methyl) amino}-7,8-dihydro-6H-indolo[1,2-e][1,5]benzoxazocine-11-carboxylic acid (MK-3281), a potent and orally bioavailable finger-loop inhibitor of the hepatitis C virus NS5B polymerase” (J Med Chem, 2011).

The subject of data set [1] is Hepatitis C virus. The data set is described as follows: Inhibition of HCV1b NS5B delta21 polymerase after 1 hr. The format is single protein, Hepatitis C virus subtype 1b. The method in brief: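 Enzyme inhibition IC50 measured on genotype 1b HCV NS5B polymerase truncated by 21 C-terminal residues (ΔC21).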
Data set [2] deals with Hepatitis C virus. As to the kind of experiment: Antiviral activity against HCV1b infected in human Huh-7 cells assessed as inhibition of viral RNA replication after 96 hrs by ELISA assay in presence of 50% normal human serum. As to conditions: genotype 1b, Huh-7, 96 h; call rule not given here. The format is functional, organism-based, Hepacivirus hominis.
Data set [3] is described as follows: AUC in Sprague-Dawley rat at 3 mg/kg, po. The format is ADME, organism-based. Further details: dose 3 mg/kg, route oral. As to conditions: plasma. The method in brief:
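Single-dose rat PK with the compound given as its TFA salt to Sprague-Dawley rats (n = 3) in DMSO/PEG400/water 20%/60%/20%. Dosing was 3 mg/kg iv and 3 mg/kg po.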

Data set [4] is described as follows: Intrinsic clearance in dog liver microsomes assessed per mg of protein. The format is ADME, Canis lupus familiaris, Microsome.
The test system of data set [5] is Hepatitis C virus. The data set is described as follows: Antiviral activity against HCV1a. To be noted: subtype 1a. The format is functional, organism-based, Hepacivirus hominis.
Data set [6] deals with Hepatitis C virus. As to the kind of experiment: Antiviral activity against HCV1b BK. The format is functional, organism-based, Hepacivirus hominis. To be noted: genotype 1b BK.
Data set [7] concerns Hepatitis C virus. As to the kind of experiment: Antiviral activity against HCV2a. The format is functional, organism-based, Hepacivirus hominis. As to conditions: genotype 2a.
A short description of data set [8]: Clearance in Sprague-Dawley rat at 3 mg/kg, iv and 3 mg/kg, po. The format is ADME, organism-based. As to conditions: in vivo. The method, boiled down:
(§1)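 Single-dose PK of the bis-HCl salt, n = 3 per species (dog po n = 2). Intravenous doses: rat 3, dog 1, rhesus 2 mg/kg, in DMSO/PEG400/water 20%/60%/20%. Oral doses: rat 3, dog 2, rhesus 4 mg/kg, in PEG400 for rat and dog and PEG400/water 70%/30% for rhesus.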

Data set [9] is described as follows: Volume of distribution at steady state in Sprague-Dawley rat at 3 mg/kg, iv and 3 mg/kg, po. As to conditions: in vivo, read-out: Vdss. The format is ADME, organism-based. The method, boiled down: (§2)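 Single iv and single oral doses, given as the bis-HCl salt, in rat, dog and rhesus, n = 3 per species (dog oral n = 2). The iv vehicle was DMSO/PEG400/water 20%/60%/20%. Oral vehicle was PEG400 for rat and dog and PEG400/water 70%/30% for rhesus. Values are mean ± SD.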

A short description of data set [10]: Cmax in Sprague-Dawley rat at 3 mg/kg, iv and 3 mg/kg, po. The format is ADME, organism-based. To be noted: in vivo. The method, boiled down:
as §1

The nature of data set [11]: Clearance in dog at 1 mg/kg, iv and 2 mg/kg, po. As to conditions: in vivo. The format is ADME, organism-based, Canis lupus familiaris. The method, boiled down: as §1
Data set [12] can be described thus: Clearance in rhesus monkey at 2 mg/kg, iv and 4 mg/kg, po. The format is ADME, organism-based, Macaca mulatta. To be noted: in vivo. The method in brief: as §1
Data set [13] can be described thus: Volume of distribution at steady state in rhesus monkey at 2 mg/kg, iv and 4 mg/kg, po. The format is ADME, organism-based, Macaca mulatta. As to conditions: in vivo, read-out: Vdss. The method, boiled down: as §2
Data set [14] can be described thus: Plasma protein binding in human. The format is ADME, cell-free. As to conditions: read-out: PPB (converted).
Data set [15] in a line: Plasma protein binding in rat. The format is ADME, cell-free. As to conditions: read-out: PPB (converted).
Data set [16] can be described thus: Plasma protein binding in dog. The format is ADME, cell-free, Canis lupus familiaris. As to conditions: read-out: PPB (converted).
Data set [17] can be described thus: Plasma protein binding in monkey. The format is ADME, cell-free, Macaca mulatta. To be noted: rhesus monkey, read-out: PPB (converted).
Data set [18] in a line: Intrinsic clearance in rat liver microsomes assessed per mg of protein in presence of UDPGA. The format is ADME, Microsome. For orientation: Liver microsomes are a subcellular fraction often used to study metabolism.
The target of another data set is Cytochrome P450 2C9 (Homo sapiens, UniProt P11712). The data set is described as follows: Inhibition of CYP2C9 up to 50 uM. The format is ADME.
Data set [19] deals with Protein kinase C alpha type (Homo sapiens, UniProt P17252). The data set is described as follows: Inhibition of PKCalpha.
For data set [20], the system named is Mus musculus. As to the kind of experiment: Toxicity in SCID mouse assessed as mortality at 50 mg/kg, ip bid for 5 days. To be noted: in vivo, 120 h. More on the design: dose 50 mg/kg, route intraperitoneal. The format is organism-based.
For data set [21], the system named is Mus musculus. As to the kind of experiment: Toxicity in SCID mouse assessed as change in body weight at 50 mg/kg, ip bid for 5 days. The format is organism-based. More on the design: dose 50 mg/kg, route intraperitoneal. To be noted: in vivo, 120 h. The method, boiled down: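 Non-infected SCID mice (n = 3) received 50 mg/kg by intraperitoneal injection twice daily for five consecutive days, as a tolerability run before the infected-mouse study. Body and organ weights were checked for gross changes. Plasma compound levels were measured 12 h after the last dose.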

Data set [22] in a line: Plasma concentration in SCID mouse at 50 mg/kg, ip bid for 5 days measured 12 hrs after last post dose. The format is ADME, organism-based. More on the design: dose 50 mg/kg, route intraperitoneal. The method, boiled down: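 SCID mice (n = 3) were given 50 mg/kg by intraperitoneal injection twice daily for five consecutive days. Plasma compound level was measured 12 h after the last dose.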

Data set [23] in a line: Plasma concentration in HCV1b infected humanized uPA+/+-SCID mouse at 50 mg/kg, ip bid for 4 days measured 12 hrs after last post dose. The format is ADME, organism-based. Further details: dose 50 mg/kg, route intraperitoneal. The method, boiled down:
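Three humanized uPA+/+-SCID mice infected with genotype 1b HCV received 10 or 50 mg/kg ip twice daily for 4 days, in PEG400/water 30%/70%. Trough plasma concentration was taken 12 h after the last dose.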

Cytochrome P450 2C9, sequence (P11712 whole entry): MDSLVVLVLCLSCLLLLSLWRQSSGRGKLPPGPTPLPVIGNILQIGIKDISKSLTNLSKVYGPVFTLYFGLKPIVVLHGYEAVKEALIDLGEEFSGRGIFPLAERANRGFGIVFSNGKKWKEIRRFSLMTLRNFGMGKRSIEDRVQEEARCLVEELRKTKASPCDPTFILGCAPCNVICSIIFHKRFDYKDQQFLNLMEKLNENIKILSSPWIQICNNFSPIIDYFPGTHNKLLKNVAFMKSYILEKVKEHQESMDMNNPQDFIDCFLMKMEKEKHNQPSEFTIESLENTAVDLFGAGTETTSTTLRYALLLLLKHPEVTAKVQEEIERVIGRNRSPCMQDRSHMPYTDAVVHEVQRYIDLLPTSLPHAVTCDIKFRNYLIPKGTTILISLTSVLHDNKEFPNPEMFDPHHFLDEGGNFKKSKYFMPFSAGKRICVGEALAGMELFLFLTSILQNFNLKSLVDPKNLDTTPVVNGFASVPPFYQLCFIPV

In the case of `CN(C)CCN(C)[C@H]1COc2ccccc2-c2c(C3CCCCC3)c3ccc(C(=O)O)cc3n2C1` [MK-3281], the IC50 (in general, the midpoint of a concentration-inhibition curve) with Hepatitis C virus [1] came to 6 nM; in data set [19] it was 59000 nM. Further, the EC50 (as a rule, the concentration giving half of the maximal effect) was found to be 110 nM in the data set on Hepatitis C virus [2], 28 nM in the data set with Hepatitis C virus [5], 9 nM in the data set with Hepatitis C virus [6] and 2020 nM in the data set with Hepatitis C virus [7]. Also, in [3], the exposure (AUC) (as a rule, the area under the concentration-time curve, a measure of exposure) is 2.4 µM·h. Besides, the microsomal CLint (commonly the capacity of the preparation to metabolise the compound, expressed as a volume cleared per time) in data set [4] is 3 µL/min/mg; in [18], < 4 µL/min/mg. The clearance in [8] amounted to 22 mL/min/kg; in data set [11], 7 mL/min/kg; in [12], 7 mL/min/kg. Also, the Vd in data set [9] is 3.7 L/kg; in data set [13] it was 2.2 L/kg. In addition, the Cmax (as a rule, the peak of the concentration-time curve) in data set [10] worked out at 500 nM. For the same compound, the fraction unbound in data set [14] is 0.031; in data set [15], 0.03; in data set [16] it was 0.027; in data set [17], 0.074. In addition, at Cytochrome P450 2C9, the “inhibition (INH)” value is recorded as “Not Active”. For the same compound, the Activity result in the data set on Mus musculus [20] and in the data set on Mus musculus [21] was “Non-toxic” each time. The concentration at 12 h in data set [22] was 3600 nM; in data set [23] it was 2600 nM.
